Measured values published in ChEMBL document CHEMBL4190227, “Syntheses, toxicities and anti-inflammation of H2S-donors based on non-steroidal anti-inflammatory drugs” (Eur J Med Chem, 2017).
Active and inactive are the calls of the source. The calls are words filed in the database; no cut-off is given here.

How the values were obtained:
[1] = species: Danio rerio; assay: Effect on locomotor activity in wild type AB zebrafish larvae assessed as decrease in total swimming distance at 0.5 to 1 uM measured for 5 mins at 144 hrs post fertilization by visible light test; format: ADME, organism-based; conditions: in vivo
[2] = species: Danio rerio; assay: Toxicity in AB zebrafish embryo assessed as reduction in embryonic spontaneous movement frequency per minute measured at 24 hrs post fertilization by stereoscopic dissecting light microscopic analysis; format: organism-based; conditions: in vivo
In short: (§1)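 AB embryos exposed from 4 to 24 hpf to compound (0.5–20 μM) or DMF vehicle (1:1000); ten embryos per group chosen randomly; spontaneous movement recorded under stereoscopic dissecting microscope, frequency per min counted at 24 hpf; three independent experiments, mean ± SD.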

[3] = system: RAW264.7; assay: Antiinflammatory activity in mouse RAW264.7 cells assessed as increase in LPS-induced HO-1 expression at 100 uM incubated for 24 hrs post LPS induction by ELISA relative to contol; format: functional
In short: (§2)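 LPS (1 μg/mL) for 4 h, then compound at 10, 50, 100 μM for 24 h; cells lysed in RIPA, spun 12,000×g 10 min, protein normalised by BCA to 0.1 mg/mL; target (TNF-α, HO-1, IL-10 or COX-2) quantified by sandwich ELISA kit with mouse-specific polyclonal antibodies; four independent experiments.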

[4] = system: RAW264.7; assay: Inhibition of LPS-induced COX2 expression in mouse RAW264.7 cells at 10 to 100 uM incubated for 24 hrs post LPS induction by ELISA; format: functional, cell-based; in short: as §2
[5] = species: Danio rerio; assay: Effect on locomotor activity in wild type AB zebrafish larvae assessed as decrease in total swimming distance at 10 uM measured for 5 mins at 144 hrs post fertilization by visible light test; format: ADME, organism-based; conditions: in vivo
[6] = system: RAW264.7; assay: Antiinflammatory activity in mouse RAW264.7 cells assessed as increase in LPS-induced IL10 levels at 10 to 100 uM incubated for 24 hrs post LPS induction by ELISA; format: functional, cell-based; in short: as §2
[7] = system: RAW264.7; assay: Antiinflammatory activity in mouse RAW264.7 cells assessed as reduction in LPS-induced TNFalpha levels incubated for 24 hrs post LPS induction by ELISA; format: functional, cell-based; in short: as §2
[8] = molecular target: T1, Nitric oxide synthase, inducible (Mus musculus) (UniProt P29477); assay: Inhibition of iNOS in mouse RAW264.7 cells assessed as reduction in LPS-induced NO production administered for 24 hrs post LPS induction by Griess method; format: cell-based
T1 sequence (whole entry): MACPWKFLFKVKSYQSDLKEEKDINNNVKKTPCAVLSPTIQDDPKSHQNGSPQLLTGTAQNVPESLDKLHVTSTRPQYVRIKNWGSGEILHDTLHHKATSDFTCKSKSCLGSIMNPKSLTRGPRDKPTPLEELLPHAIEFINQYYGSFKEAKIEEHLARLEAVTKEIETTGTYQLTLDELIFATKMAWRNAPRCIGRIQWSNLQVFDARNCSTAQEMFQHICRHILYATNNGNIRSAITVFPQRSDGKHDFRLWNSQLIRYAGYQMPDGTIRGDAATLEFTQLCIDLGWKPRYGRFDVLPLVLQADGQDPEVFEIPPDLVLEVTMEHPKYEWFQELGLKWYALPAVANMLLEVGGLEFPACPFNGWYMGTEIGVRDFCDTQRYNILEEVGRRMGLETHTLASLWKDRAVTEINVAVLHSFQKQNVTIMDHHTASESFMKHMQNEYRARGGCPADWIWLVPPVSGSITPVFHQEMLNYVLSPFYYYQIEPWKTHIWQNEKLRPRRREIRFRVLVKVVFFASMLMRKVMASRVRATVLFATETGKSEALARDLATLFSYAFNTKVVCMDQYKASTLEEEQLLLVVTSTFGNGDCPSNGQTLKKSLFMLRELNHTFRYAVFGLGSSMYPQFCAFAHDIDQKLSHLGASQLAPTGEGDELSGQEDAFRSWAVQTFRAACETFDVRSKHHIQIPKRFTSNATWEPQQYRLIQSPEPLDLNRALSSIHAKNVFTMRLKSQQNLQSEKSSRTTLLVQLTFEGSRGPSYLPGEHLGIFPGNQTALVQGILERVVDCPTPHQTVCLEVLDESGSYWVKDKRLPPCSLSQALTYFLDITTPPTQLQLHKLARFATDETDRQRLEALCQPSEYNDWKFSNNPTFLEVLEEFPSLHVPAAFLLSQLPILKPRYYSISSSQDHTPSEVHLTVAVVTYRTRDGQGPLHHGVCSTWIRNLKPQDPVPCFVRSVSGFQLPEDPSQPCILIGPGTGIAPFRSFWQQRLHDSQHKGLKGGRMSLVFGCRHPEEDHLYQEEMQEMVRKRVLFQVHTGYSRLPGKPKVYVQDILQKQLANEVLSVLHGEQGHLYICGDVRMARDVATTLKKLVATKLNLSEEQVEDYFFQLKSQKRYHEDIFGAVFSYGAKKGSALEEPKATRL
In short: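 RAW264.7 cells stimulated with LPS 1 μg/mL for 4 h, then compound (10, 50, 100 μM) for 24 h; culture medium reacted with Griess reagents I and II, absorbance 570 nm; nitrite from sodium nitrite standard curve (0–100 μM in medium); four independent experiments, mean ± SD.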

[9] = species: Danio rerio; assay: Toxicity in AB zebrafish embryo assessed as reduction in hatching rate of embryos measured at 48 hrs post fertilization by dissecting light microscopic analysis; format: organism-based; conditions: in vivo
In short: (§3)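 AB embryos exposed from 4 to 72 hpf to compound (0.5–20 μM) or DMF vehicle (1:1000), one embryo per well; hatch rate scored at 48 hpf; n=100 per group in three replicates; three independent experiments, mean ± SD.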

[10] = species: Danio rerio; assay: Toxicity in AB zebrafish embryo assessed as effect on hatching rate of embryos at 0.5 to 1 uM measured at 48 hrs post fertilization by dissecting light microscopic analysis; format: organism-based; conditions: in vivo; in short: as §3
[11] = species: Danio rerio; assay: Toxicity in AB zebrafish embryo assessed as reduction in number of embryos alive at 120 hrs post fertilization by dissecting light microscopic analysis; format: organism-based; conditions: in vivo
In short: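 Wild-type AB embryos, 100 per group split into three replicates, one per well in 200 μL test solution, plates sealed; DMF vehicle control (1:1000); mortality recorded at 24–168 hpf intervals; three independent experiments, mean ± SD.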

[12] = species: Danio rerio; assay: Toxicity in AB zebrafish embryo assessed as reduction in embryonic spontaneous movement frequency per minute at 0.5 uM measured at 24 hrs post fertilization by stereoscopic dissecting light microscopic analysis; format: organism-based; conditions: in vivo; in short: as §1
[13] = system: L02; assay: Cytotoxicity against human LO2 cells assessed as reduction in cell survival after 24 hrs by MTT assay; format: cell-based; conditions: L02, 24 h
[14] = species: Danio rerio; assay: Toxicity in AB zebrafish embryo assessed as reduction in hatching rate of embryos at 5 to 20 uM measured at 48 hrs post fertilization by dissecting light microscopic analysis; format: organism-based; conditions: in vivo; in short: as §3
[15] = system: HepG2; assay: Cytotoxicity against human HepG2 cells assessed as reduction in cell survival after 24 hrs by MTT assay; format: cell-based; conditions: HepG2, 24 h
[16] = system: RAW264.7; assay: Antiinflammatory activity in mouse RAW264.7 cells assessed as increase in IL10 levels at 10 to 100 uM measured after 24 hrs in absence of LPS by ELISA; format: functional, cell-based
In short: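 Macrophages exposed 24 h to 10, 50, 100 μM without LPS; lysates (RIPA, 12,000×g spin) normalised by BCA to 0.1 mg/mL protein; IL-10 measured by mouse-specific sandwich ELISA kit; four independent experiments, mean ± SD.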

With `CC(C)Cc1ccc(C(C)C(=O)Oc2ccc(C(N)=S)cc2)cc1` (configuration not stated) the Activity [1] was “Non-Toxic”, the Activity [2] was “Dose-dependent effect” and the “fold change (FC)” value [3] was >3. For the same molecule, the inhibition [4] was “Active”, the Activity [5] was “Toxic” and the Activity [6] was “Active”. For the same molecule, the Activity [7] was “Dose-dependent effect”, the inhibition [8] was “Dose-dependent effect” and the Activity [9] was “Dose-dependent effect”. For the same molecule, the Activity [10] was “Non-Toxic”, the Activity [11] was “Dose-dependent effect” and the Activity [12] was “Non-Toxic”. For the same molecule, the IC50 [13] was 221 µM, the Activity [14] was “Toxic” and the IC50 [15] was 89.3 µM. For the same molecule, the Activity [16] was “Active”.
For `CC(=O)Nc1ccc(OC(=O)CCCCC2CCSS2)cc1` (configuration not stated), the Activity [1] was “Non-Toxic”, the Activity [2] was “Dose-dependent effect” and the “fold change (FC)” value [3] was “<=2”. The inhibition [4] was “Active”, the Activity [5] was “Toxic” and the Activity [6] was “Active”. The Activity [7] was “Dose-dependent effect”, the inhibition [8] was “Dose-dependent effect” and the Activity [9] was “Dose-dependent effect”. For the same molecule, the Activity [10] was “Non-Toxic”, the Activity [11] was “Dose-dependent effect” and the Activity [12] was “Non-Toxic”. The IC50 [13] was 1790 µM, the Activity [14] was “Toxic” and the IC50 [15] was 966 µM. The Activity [16] was “Active”.
